Assay [1] concerns the target T1, Adenosine receptor A1 (Homo sapiens) (UniProt P30542).
T1 sequence (whole entry): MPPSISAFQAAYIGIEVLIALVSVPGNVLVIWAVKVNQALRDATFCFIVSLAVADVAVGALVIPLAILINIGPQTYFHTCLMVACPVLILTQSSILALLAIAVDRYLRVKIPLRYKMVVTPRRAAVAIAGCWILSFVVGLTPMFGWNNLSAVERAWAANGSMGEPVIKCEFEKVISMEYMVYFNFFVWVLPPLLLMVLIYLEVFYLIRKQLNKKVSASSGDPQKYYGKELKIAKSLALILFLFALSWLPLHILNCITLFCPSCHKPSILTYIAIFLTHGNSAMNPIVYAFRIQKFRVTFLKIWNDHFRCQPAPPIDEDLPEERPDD
Nature of the assay: Allosteric enhancer activity at recombinant human A1 adenosine receptor expressed in CHO cells assessed as change in forskolin-induced cAMP production at 0.01 uM after 6 mins by radioimmunoassay. The format is functional, cell-based. In short, it runs like this: (§1)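 hA1CHO cells (about 8000 fmol/mg protein) thawed from low-passage stocks, grown in Ham's F-12 with 10% FBS and G-418, then plated 48 h. Test compound at 0.01, 0.1, 1 or 10 µM with CPA (0.05–0.1 nM) for 6 min at 36 °C. Stopped with HCl (final 50 mM). cAMP in acidified extracts measured by radioimmunoassay. Reference enhancer run in each experiment. Four experiments per concentration.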

In assay [2] the target is T1, Adenosine receptor A1 (Homo sapiens). As to the kind of experiment: Allosteric enhancer activity at recombinant human A1 adenosine receptor expressed in CHO cells assessed as change in forskolin-induced cAMP production at 0.1 uM after 6 mins by radioimmunoassay. The format is functional, cell-based. An outline of the steps: as §1
Assay [3] shares this target. As to the kind of experiment: Allosteric enhancer activity at recombinant human A1 adenosine receptor expressed in CHO cells assessed as change in forskolin-induced cAMP production at 1 uM after 6 mins by radioimmunoassay. The format is functional, cell-based. An outline of the steps:
as §1

Assay [4] shares this target. Nature of the assay: Allosteric enhancer activity at recombinant human A1 adenosine receptor expressed in CHO cells assessed as change in forskolin-induced cAMP production at 10 uM after 6 mins by radioimmunoassay. The format is functional, cell-based. An outline of the steps:
as §1

Assay [5] has the same target. As to the kind of experiment: Displacement of [3H]DPCPX from recombinant human A1 adenosine receptor expressed in CHO cells at 10 uM after 120 mins by scintillation counting. The format is cell-based. An outline of the steps:
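Membranes from hA1CHO cells incubated with 1 nM [3H]DPCPX in 50 mM Tris–HCl pH 7.4 at 25 °C for 120 min. Compound added from a 100-fold DMSO stock, so 1% DMSO final, also present in controls. Bound ligand separated on GF/B filters and counted by scintillation. Result given as % of control specific binding.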

Assay [6] deals with Adenosine receptor A2a (Homo sapiens) (UniProt P29274). Nature of the assay: Displacement of [3H]ZM241385 from recombinant human A2A adenosine receptor expressed in CHO cells at 10 uM after 60 mins by scintillation counting. The format is cell-based. An outline of the steps:
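Membranes from hA2ACHO cells incubated with 1 nM [3H]ZM 241385 in 50 mM Tris–HCl, 10 mM MgCl2, pH 7.4 at 4 °C for 60 min. Compound added from a 100-fold DMSO stock, 1% DMSO final, also in controls. Separated by GF/B filtration and counted by scintillation. Result given as % of control specific binding.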

Assay [7] concerns the target T2, Adenosine receptor A3 (Homo sapiens) (UniProt P0DMS8).
T2 sequence (whole entry): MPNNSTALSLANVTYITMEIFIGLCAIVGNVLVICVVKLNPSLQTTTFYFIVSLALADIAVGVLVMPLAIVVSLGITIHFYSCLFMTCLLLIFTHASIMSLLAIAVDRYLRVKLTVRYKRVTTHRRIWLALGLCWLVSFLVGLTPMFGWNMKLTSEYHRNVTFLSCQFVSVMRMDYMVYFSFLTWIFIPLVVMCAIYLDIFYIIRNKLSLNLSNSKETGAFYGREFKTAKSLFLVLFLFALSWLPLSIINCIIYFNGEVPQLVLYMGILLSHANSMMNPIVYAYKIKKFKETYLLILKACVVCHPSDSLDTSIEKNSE
As to the kind of experiment: Displacement of [3H]MRE3008F20 from recombinant human A3 adenosine receptor expressed in CHO cells at 10 uM after 120 mins by scintillation counting. The format is cell-based. An outline of the steps:
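Membranes from hA3CHO cells incubated with 2 nM [3H]MRE 3008F20 in 50 mM Tris–HCl, 10 mM MgCl2, 1 mM EDTA, pH 7.4 at 4 °C for 120 min. Compound added from a 100-fold DMSO stock, 1% DMSO final, also in controls. Separated by GF/B filtration and counted by scintillation. Result given as % of control specific binding.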

Assay [8] addresses T1, Adenosine receptor A1 (Homo sapiens). Nature of the assay: Binding affinity to recombinant human A1 adenosine receptor allosteric site expressed in CHO cells assessed as [3H]CCPA Bmax shift at 10 uM after 90 mins relative to control. The format is cell-based. An outline of the steps: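 Saturation binding of [3H]CCPA (0.05–20 nM) to hA1CHO membranes. Membranes pretreated with adenosine deaminase 3 UI/mL for 30 min at 37 °C. Run in triplicate, 90 min at 25 °C, in 50 mM Tris–HCl pH 7.4, with or without test compound at final 10 µM. Nonspecific binding taken with 1 µM R-PIA. Bmax fitted by LIGAND. Shift is the fold of Bmax increase over control.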

For assay [9] the target is unchanged. As to the kind of experiment: Binding affinity to recombinant human A1 adenosine receptor allosteric site expressed in CHO cells assessed as [3H]DPCPX Bmax shift at 10 uM after 90 mins relative to control. The format is cell-based. In short, it runs like this: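 Saturation binding of [3H]DPCPX (0.05–20 nM) to hA1CHO membranes, run in triplicate, 90 min at 25 °C, in 50 mM Tris–HCl pH 7.4, with or without test compound at final 10 µM. Nonspecific binding taken with 1 µM DPCPX. KD and Bmax fitted by LIGAND. Shift is the fold of Bmax increase over control.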

The target is the same in assay [10]. Nature of the assay: Binding affinity to recombinant human A1 adenosine receptor allosteric site expressed in CHO cells assessed as potentiation of CCPA-induced [3H]DPCPX displacement at 10 uM after 90 mins relative to control. The format is cell-based. In short, it runs like this:
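Competition of CCPA (0.01 nM–1 µM) against 1 nM [3H]DPCPX on hA1CHO membranes, run in triplicate, 90 min at 25 °C, in 50 mM Tris–HCl pH 7.4, with or without test compound at 10 µM. Nonspecific binding taken with 1 µM DPCPX. Ki by Cheng–Prusoff. Shift = Ki(CCPA)/Ki(CCPA + 10 µM compound).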

SMILES strings stand for the structures.

Chain of Adenosine receptor A2a (Homo sapiens) (P29274 whole entry): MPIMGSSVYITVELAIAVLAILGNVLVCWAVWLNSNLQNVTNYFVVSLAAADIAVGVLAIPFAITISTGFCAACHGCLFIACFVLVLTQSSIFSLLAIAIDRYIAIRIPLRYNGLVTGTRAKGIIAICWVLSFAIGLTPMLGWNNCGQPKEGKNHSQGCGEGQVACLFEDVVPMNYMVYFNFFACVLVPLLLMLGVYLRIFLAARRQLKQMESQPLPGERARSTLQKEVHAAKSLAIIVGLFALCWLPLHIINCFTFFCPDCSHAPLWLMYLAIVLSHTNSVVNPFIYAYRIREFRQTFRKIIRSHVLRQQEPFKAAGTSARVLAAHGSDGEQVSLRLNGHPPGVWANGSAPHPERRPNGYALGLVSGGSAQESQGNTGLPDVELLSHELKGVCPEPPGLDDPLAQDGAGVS

Turning to `Nc1scc(CN2CCN(c3c(Cl)cccc3Cl)CC2)c1C(=O)c1ccc(Cl)cc1`, the Activity in assay [1] was 15%; in assay [2], 0%; in [3] it was -2.2%; in assay [4], -47%. Also, the results for the inhibition in [5], in [6] and in assay [7] were 0%, 0% and 1%, respectively. For the same compound, the fold change (FC) in [8] turned out to be 3.3; in assay [9], 0.9; in assay [10], 2.9.
For `Nc1scc(CN2CCN(c3c(F)cccc3F)CC2)c1C(=O)c1ccc(Cl)cc1`, the Activity in [1] is -12%; in assay [2] it was -23%; in assay [3], -65%; in assay [4] it was -80%. For the same compound, the inhibition in assay [5] came out at 1%; in [6], 1%; in [7] it was 4%. Moreover, the fold change (FC) in [8] is 6.3; in assay [9], 1.1; in [10], 5.
In the case of `Nc1scc(CN2CCN(c3cccc(F)c3F)CC2)c1C(=O)c1ccc(Cl)cc1`, the Activity in assay [1] is -13%; in assay [2], -5.2%; in assay [3], -66%; in assay [4] it was -79%. The inhibition in [5], in assay [6] and in assay [7] was 0% each time. In addition, the fold change (FC) in [8] is 4.8; in [9], 1; in assay [10], 4.
`Nc1scc(CN2CCN(c3cc(Cl)cc(Cl)c3)CC2)c1C(=O)c1ccc(Cl)cc1`: the Activity in assay [1] is -1%; in assay [2] it was -22%; in assay [3], -69%; in assay [4] it was -74%. Further, the inhibition worked out at 1% in assay [5], 0% in [6] and 1% in assay [7]. The results for the fold change (FC) in assay [8], in assay [9] and in assay [10] were 5.8, 1 and 4.5, respectively.
As to `Nc1scc(CN2CCN(c3cccc(Cl)c3Cl)CC2)c1C(=O)c1ccc(Cl)cc1`, the Activity in assay [1] is 1%; in [2] it was 3.2%; in assay [3] it was -57%; in assay [4] it was -77%. The inhibition in [5] came to 2%; in assay [6], 1%; in assay [7] it was 0%. Further, the fold change (FC) in assay [8] was 4.2; in [9] it was 1; in assay [10] it was 3.5.
For `Nc1scc(CN2CCN(CCc3ccc(Cl)cc3)CC2)c1C(=O)c1ccc(Cl)cc1`, the Activity in assay [1] is 1.2%; in assay [2], -3.1%; in assay [3] it was -32%; in assay [4], -76%. Besides, the inhibition came to 1% in assay [5], 0% in assay [6] and 2% in assay [7]. Also, the fold change (FC) was determined as 3.1 in [8], 1 in assay [9] and 3.4 in assay [10].
`Nc1scc(CN2CCN(c3cccc(F)c3)CC2)c1C(=O)c1ccc(Cl)cc1`: the Activity is -18% in assay [1], -37% in assay [2], -86% in assay [3] and -82% in assay [4]. Besides, the inhibition was 1% in assay [5], 1% in assay [6] and 4% in [7]. The fold change (FC) in [8] worked out at 4.8; in [9], 1; in assay [10], 3.9.
In the case of `CC(C)N1CCN(Cc2csc(N)c2C(=O)c2ccc(Cl)cc2)CC1`, the Activity in [1] is -1%; in assay [2] it was 3.6%; in [3], 7.3%; in assay [4] it was -7.4%. Also, the inhibition in [5], in [6] and in assay [7] was 0% in each case. Besides, the fold change (FC) in assay [8] is 1.1; in assay [9], 0.9; in assay [10], 1.2.
As for `Nc1scc(CN2CCN(c3cc(F)ccc3F)CC2)c1C(=O)c1ccc(Cl)cc1`, the Activity in assay [1] was 3.1%; in assay [2] it was -13%; in assay [3] it was -59%; in [4] it was -80%. Also, the inhibition amounted to 1% in [5], 0% in assay [6] and 2% in assay [7]. For the same compound, the fold change (FC) in assay [8] stood at 4.7; in assay [9], 1; in assay [10], 3.8.
For `Nc1scc(CN2CCN(c3c(F)cc(F)cc3F)CC2)c1C(=O)c1ccc(Cl)cc1`, the Activity in assay [1] was 4.2%; in [2], -3.9%; in assay [3] it was -56%; in assay [4], -78%. Also, the inhibition in assay [5], in [6] and in [7] was 0% throughout. For the same compound, the figures for the fold change (FC) in [8], in [9] and in assay [10] were 4.5, 1 and 3.6, respectively.
As for `Nc1scc(CN2CCN(c3ccc(C(F)(F)F)cc3)CC2)c1C(=O)c1cccc(C(F)(F)F)c1`, the Activity in assay [1] is -12%; in assay [2], -11%; in assay [3], -27%; in [4], -47%. Further, the inhibition in assay [5], in assay [6] and in assay [7] was 0% throughout. In addition, the fold change (FC) in [8] was 4.4; in assay [9], 1; in assay [10] it was 3.4.
For `Nc1scc(CN2CCN(c3ccc(Cl)cc3F)CC2)c1C(=O)c1ccc(Cl)cc1`, the Activity in assay [1] is -9.2%; in assay [2] it was -9.4%; in assay [3], -57%; in assay [4] it was -81%. Further, the inhibition worked out at 0% in assay [5], 0% in assay [6] and 1% in assay [7]. For the same compound, the fold change (FC) in [8] was 5.3; in [9], 1; in assay [10], 4.3.
